Assay results from ChEMBL document CHEMBL2203081 (Bioorg Med Chem Lett, 2012).
Active and inactive are the calls of the source. The calls are words filed in the database; no cut-off is given here.

Key:
[1] = biological target: NT-3 growth factor receptor (Homo sapiens) (UniProt Q16288); test: Inhibition of TRKC assessed as residual activity at 10 uM relative to control
[2] = biological target: Dual specificity protein kinase CLK1 (Homo sapiens) (UniProt P49759); test: Inhibition of CLK1 assessed as residual activity at 10 uM relative to control
[3] = biological target: Cyclin-dependent kinase-like 2 (Homo sapiens) (UniProt Q92772); test: Inhibition of CDKL2 assessed as residual activity at 10 uM relative to control
[4] = biological target: T1, NUAK family SNF1-like kinase 1 (Homo sapiens) (UniProt O60285); test: Inhibition of NUAK1 assessed as residual activity at 1 uM
T1 sequence (whole entry): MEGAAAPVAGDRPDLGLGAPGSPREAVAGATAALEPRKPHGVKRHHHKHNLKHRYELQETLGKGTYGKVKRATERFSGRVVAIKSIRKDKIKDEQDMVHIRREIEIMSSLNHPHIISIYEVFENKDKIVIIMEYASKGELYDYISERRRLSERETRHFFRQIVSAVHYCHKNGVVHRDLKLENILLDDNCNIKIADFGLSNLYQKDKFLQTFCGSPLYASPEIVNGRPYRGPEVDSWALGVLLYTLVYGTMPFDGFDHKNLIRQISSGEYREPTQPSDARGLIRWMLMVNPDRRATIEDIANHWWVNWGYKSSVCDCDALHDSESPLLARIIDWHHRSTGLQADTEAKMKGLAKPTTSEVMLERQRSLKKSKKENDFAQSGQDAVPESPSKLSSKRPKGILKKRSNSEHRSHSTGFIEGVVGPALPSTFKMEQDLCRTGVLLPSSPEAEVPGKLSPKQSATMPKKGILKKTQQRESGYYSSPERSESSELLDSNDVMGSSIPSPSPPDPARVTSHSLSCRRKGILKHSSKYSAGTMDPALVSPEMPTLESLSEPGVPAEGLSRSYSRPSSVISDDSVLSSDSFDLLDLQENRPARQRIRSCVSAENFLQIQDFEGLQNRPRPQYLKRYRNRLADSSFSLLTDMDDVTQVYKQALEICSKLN

[5] = biological target: Mitogen-activated protein kinase kinase kinase 9 (Homo sapiens) (UniProt P80192); test: Inhibition of MLK1 assessed as residual activity at 1 uM
[6] = biological target: T2, Ephrin type-B receptor 3 (Homo sapiens) (UniProt P54753); test: Inhibition of EPH-B3 assessed as residual activity at 1 uM
T2 sequence (whole entry): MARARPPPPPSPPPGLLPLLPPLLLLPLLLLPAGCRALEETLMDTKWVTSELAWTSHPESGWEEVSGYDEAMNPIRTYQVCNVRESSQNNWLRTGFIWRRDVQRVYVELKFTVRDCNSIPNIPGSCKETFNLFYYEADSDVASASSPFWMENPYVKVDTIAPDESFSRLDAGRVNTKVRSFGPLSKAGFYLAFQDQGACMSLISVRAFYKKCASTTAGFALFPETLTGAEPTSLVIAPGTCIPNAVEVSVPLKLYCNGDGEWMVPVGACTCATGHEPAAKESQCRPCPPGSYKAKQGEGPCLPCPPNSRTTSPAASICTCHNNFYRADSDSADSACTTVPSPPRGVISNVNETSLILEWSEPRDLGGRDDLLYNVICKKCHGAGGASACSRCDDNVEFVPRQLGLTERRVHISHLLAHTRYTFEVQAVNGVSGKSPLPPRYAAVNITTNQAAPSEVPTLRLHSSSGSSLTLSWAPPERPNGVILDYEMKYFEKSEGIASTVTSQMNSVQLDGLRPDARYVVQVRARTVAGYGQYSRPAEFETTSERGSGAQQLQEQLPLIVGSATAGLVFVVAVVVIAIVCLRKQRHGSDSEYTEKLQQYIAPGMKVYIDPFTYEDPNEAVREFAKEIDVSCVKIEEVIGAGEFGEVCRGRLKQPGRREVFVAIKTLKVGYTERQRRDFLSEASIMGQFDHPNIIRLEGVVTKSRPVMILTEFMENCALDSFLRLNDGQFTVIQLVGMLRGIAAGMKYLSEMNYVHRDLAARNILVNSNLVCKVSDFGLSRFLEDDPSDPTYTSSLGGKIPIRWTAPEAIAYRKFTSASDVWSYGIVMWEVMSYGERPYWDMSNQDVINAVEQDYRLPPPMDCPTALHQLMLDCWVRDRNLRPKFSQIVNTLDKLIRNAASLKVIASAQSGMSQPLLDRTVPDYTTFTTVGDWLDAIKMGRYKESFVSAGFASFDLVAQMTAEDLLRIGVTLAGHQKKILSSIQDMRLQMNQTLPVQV
In short: (§1)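 Standard radioactivity-based enzymatic kinase assays on a 131-kinase panel run by the Dundee profiling service; residual kinase activity recorded.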

[7] = system: Mus musculus; test: Inhibition of LRRK2 in mouse assessed as inhibition of Ser910 autophosphorylation in spleen at 100 mg/kg, ip by immunoblot method; assay type: functional, organism-based; parameters: dose 100 mg/kg
[8] = system: Mus musculus; test: Inhibition of LRRK2 in mouse assessed as inhibition of Ser910 autophosphorylation in kidney at 100 mg/kg, ip by immunoblot method; assay type: functional, organism-based; parameters: dose 100 mg/kg
[9] = biological target: Tyrosine-protein kinase CSK (Homo sapiens) (UniProt P41240); test: Inhibition of CSK assessed as residual activity at 1 uM
In short: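 Radioactivity-based enzymatic assay against a panel of 131 kinases (Dundee profiling). Activity remaining was measured with compound present at the stated concentration.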

[10] = biological target: Inhibitor of nuclear factor kappa-B kinase subunit epsilon (Homo sapiens) (UniProt Q14164); test: Inhibition of IKKe assessed as residual activity at 10 uM
[11] = biological target: Mitogen-activated protein kinase 1 (Homo sapiens) (UniProt P28482); test: Inhibition of ERK2 assessed as residual activity at 10 uM
In short: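 Radioactivity-based enzymatic activity assay of the named kinase, run as part of a 131-kinase specificity panel at the National Centre for Protein Kinase Profiling (Dundee). Residual activity was read at the stated single inhibitor concentration.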

[12] = biological target: T2, Ephrin type-B receptor 3 (Homo sapiens); test: Inhibition of EPH-B3 assessed as residual activity at 10 uM; in short: as §1
[13] = biological target: Focal adhesion kinase 1 (Homo sapiens) (UniProt Q05397); test: Inhibition of FAK assessed as residual activity at 10 uM relative to control
[14] = biological target: Ephrin type-A receptor 8 (Homo sapiens) (UniProt P29322); test: Inhibition of EPHA8 assessed as residual activity at 10 uM relative to control
In short: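 Competition kinase-binding assay (KINOMEscan) across a non-redundant panel of 329 kinases beyond the radiometric panel; residual binding expressed relative to control.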

[15] = biological target: Cyclin-dependent kinase 14 (Homo sapiens) (UniProt O94921); test: Inhibition of PFTK1 assessed as residual activity at 10 uM relative to control
[16] = biological target: Cyclin-dependent kinase 17 (Homo sapiens) (UniProt Q00537); test: Inhibition of PCTK2 assessed as residual activity at 10 uM relative to control
[17] = biological target: Serine/threonine-protein kinase PAK 5 (Homo sapiens) (UniProt Q9P286); test: Inhibition of PAK7 assessed as residual activity at 10 uM relative to control
Chain of Serine/threonine-protein kinase PAK 5 (Homo sapiens) (Q9P286 whole entry, looked up): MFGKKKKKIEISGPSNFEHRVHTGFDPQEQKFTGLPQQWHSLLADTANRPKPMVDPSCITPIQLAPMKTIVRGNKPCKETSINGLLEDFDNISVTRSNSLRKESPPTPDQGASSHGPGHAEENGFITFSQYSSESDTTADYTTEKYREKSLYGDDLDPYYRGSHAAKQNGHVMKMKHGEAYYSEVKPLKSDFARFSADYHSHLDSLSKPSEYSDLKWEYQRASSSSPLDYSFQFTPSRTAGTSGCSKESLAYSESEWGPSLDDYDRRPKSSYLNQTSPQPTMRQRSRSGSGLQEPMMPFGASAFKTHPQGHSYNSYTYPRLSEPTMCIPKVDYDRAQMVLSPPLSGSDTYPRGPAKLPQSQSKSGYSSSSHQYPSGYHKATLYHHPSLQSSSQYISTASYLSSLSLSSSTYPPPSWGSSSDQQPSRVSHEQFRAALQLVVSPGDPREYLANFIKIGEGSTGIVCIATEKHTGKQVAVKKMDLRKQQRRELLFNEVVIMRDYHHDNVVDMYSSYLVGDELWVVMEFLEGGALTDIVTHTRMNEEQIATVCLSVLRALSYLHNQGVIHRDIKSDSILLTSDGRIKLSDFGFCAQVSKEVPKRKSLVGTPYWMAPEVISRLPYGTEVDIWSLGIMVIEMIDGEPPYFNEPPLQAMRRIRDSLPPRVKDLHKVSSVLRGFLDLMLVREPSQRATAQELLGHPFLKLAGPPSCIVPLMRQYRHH

Chain of Dual specificity protein kinase CLK1 (Homo sapiens) (P49759 whole entry, looked up): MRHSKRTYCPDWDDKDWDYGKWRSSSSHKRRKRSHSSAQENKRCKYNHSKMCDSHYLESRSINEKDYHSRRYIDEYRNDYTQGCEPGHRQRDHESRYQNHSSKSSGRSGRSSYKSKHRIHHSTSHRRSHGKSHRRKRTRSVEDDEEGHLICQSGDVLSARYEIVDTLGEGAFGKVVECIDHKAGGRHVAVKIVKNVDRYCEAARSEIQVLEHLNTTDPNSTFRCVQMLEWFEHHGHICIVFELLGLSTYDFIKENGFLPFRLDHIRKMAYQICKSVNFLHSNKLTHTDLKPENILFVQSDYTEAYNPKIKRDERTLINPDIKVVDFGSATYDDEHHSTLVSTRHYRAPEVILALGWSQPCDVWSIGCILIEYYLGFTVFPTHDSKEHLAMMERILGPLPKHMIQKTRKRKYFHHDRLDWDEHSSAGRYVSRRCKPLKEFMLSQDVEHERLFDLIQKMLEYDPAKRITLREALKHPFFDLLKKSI
Chain of Focal adhesion kinase 1 (Homo sapiens) (Q05397 2-1052 limits assumed): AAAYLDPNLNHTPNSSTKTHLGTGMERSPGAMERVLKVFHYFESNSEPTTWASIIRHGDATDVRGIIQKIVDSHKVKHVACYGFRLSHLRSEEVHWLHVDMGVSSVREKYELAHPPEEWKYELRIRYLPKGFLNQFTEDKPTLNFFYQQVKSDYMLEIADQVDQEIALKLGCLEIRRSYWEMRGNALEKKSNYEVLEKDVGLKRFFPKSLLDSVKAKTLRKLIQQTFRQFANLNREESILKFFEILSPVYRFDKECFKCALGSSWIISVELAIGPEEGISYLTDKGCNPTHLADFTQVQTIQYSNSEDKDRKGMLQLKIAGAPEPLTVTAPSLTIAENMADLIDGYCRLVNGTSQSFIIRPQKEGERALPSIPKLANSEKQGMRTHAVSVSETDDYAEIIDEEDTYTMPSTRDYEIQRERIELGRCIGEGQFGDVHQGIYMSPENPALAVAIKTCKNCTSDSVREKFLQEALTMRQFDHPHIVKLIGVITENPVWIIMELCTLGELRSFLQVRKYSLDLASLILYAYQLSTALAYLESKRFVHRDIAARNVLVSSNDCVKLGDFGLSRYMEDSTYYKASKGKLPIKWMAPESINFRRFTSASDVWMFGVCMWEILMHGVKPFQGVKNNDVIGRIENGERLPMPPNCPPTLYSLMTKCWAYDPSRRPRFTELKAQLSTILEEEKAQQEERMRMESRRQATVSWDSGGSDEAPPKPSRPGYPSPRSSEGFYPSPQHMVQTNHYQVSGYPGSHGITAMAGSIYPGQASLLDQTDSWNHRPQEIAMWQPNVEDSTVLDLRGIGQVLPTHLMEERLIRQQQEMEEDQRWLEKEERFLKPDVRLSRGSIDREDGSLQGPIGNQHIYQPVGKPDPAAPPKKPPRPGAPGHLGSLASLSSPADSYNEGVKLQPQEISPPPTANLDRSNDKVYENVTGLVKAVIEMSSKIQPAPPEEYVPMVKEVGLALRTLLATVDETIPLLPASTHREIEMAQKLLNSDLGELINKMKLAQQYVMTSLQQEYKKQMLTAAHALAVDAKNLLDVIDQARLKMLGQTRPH
Chain of Cyclin-dependent kinase-like 2 (Homo sapiens) (Q92772 whole entry): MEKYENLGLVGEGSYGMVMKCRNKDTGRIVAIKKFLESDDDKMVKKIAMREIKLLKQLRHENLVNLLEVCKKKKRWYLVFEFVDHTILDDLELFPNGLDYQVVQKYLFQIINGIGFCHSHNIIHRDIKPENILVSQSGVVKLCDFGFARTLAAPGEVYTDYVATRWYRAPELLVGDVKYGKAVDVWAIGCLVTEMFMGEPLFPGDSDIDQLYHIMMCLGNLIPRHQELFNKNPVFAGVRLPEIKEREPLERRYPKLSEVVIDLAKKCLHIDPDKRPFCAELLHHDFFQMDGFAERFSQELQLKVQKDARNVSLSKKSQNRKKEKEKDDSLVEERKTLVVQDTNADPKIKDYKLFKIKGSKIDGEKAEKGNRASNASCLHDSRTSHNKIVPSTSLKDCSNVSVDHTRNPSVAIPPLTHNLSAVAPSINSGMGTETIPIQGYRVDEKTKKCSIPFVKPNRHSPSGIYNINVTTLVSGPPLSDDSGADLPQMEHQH
Chain of Inhibitor of nuclear factor kappa-B kinase subunit epsilon (Homo sapiens) (Q14164 whole entry): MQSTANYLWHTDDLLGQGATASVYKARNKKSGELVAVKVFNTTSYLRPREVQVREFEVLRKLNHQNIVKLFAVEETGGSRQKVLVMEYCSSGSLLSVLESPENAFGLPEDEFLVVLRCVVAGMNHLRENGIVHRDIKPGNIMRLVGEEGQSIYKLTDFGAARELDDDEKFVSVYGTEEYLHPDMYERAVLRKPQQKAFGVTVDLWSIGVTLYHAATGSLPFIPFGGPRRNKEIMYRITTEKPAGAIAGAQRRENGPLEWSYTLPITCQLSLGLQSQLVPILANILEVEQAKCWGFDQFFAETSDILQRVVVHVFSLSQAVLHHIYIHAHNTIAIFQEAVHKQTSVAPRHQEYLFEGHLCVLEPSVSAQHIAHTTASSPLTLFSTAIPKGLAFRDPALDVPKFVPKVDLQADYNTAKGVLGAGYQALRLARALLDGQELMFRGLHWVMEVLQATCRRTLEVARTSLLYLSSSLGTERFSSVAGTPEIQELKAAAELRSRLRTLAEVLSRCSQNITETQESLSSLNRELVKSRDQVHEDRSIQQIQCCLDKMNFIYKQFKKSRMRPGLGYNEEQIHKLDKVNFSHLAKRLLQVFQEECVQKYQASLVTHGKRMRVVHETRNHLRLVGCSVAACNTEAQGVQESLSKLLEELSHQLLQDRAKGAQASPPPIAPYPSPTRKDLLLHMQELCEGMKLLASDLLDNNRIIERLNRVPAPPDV
Chain of Mitogen-activated protein kinase kinase kinase 9 (Homo sapiens) (P80192 whole entry, looked up): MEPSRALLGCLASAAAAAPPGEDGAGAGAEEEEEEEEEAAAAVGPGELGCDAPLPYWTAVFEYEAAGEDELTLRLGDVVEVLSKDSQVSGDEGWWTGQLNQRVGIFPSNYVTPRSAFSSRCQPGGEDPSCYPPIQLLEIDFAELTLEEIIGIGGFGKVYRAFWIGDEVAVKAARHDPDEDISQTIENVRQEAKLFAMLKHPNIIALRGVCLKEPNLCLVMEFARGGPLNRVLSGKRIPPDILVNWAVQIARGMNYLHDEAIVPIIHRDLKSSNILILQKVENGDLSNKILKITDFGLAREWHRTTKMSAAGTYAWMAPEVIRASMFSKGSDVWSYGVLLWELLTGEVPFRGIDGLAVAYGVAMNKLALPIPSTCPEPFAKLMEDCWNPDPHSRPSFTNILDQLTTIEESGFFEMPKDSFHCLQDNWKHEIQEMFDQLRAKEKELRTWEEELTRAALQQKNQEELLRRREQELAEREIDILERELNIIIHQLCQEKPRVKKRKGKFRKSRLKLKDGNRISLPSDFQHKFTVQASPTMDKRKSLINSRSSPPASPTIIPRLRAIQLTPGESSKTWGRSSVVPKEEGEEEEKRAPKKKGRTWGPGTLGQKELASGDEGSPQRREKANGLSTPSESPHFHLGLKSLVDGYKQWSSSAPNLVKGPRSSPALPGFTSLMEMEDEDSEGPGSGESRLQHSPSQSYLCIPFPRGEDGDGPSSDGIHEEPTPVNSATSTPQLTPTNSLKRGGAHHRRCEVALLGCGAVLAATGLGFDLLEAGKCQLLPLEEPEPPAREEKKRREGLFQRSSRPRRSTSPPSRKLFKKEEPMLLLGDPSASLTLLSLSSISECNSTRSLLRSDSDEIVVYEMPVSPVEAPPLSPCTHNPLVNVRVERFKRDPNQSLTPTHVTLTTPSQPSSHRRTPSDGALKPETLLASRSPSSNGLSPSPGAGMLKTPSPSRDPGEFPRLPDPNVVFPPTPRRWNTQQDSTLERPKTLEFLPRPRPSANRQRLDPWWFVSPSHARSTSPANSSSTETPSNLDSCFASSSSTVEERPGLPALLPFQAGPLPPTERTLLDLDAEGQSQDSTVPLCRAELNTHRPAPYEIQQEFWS
Chain of Mitogen-activated protein kinase 1 (Homo sapiens) (P28482 whole entry): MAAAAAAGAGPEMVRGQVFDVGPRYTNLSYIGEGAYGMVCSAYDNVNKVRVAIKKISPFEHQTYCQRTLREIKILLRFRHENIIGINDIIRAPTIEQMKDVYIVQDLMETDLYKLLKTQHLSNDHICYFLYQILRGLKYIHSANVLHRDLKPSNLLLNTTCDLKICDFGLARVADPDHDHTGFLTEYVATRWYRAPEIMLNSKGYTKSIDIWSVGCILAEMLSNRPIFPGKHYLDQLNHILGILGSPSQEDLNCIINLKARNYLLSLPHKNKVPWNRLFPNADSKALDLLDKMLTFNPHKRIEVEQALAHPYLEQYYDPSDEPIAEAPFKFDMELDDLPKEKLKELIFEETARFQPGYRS

`O=C(Nc1cccnc1)c1cc(-c2ccnc(F)c2)ccc1OCc1ccccc1` showed an Activity [1] of 62%, an Activity [2] of 66% and an Activity [3] of 77%. The Activity [4] was 71%, the Activity [5] was 69% and the Activity [6] was 121%. For the same compound, the inhibition [7] was “Active”, the inhibition [8] was “Active” and the Activity [9] was 104%. For the same compound, the Activity [10] was 102%, the Activity [11] was 115% and the Activity [12] was 113%. It also gave an Activity [13] of 63%, an Activity [14] of 52% and an Activity [15] of 80%. It also gave an Activity [16] of 75% and an Activity [17] of 69%.
